# The RNAGym collection of RNA variant scans (doi:10.1038/s41586-018-0170-7)
# B1: tRNA (parent)
# chain: GUUCCGUUGGCGUAAUGGUAACGCGUCUCCCUCCUAAGGAGAAGACUGCGGGUUCGAGUCCCGUACGGAACG
# Variants of: B1
# Experiment: yeast fitness, log relative to wild type (ln ratio); higher = fitter; tRNA-Arg(CCU), competitive growth, 37 C, 1 M NaCl
# Procedure, shortened: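 In BY4742 missing the chromosomal gene, a combinatorial tRNA-Arg(CCU) variant library was maintained on a HIS3 centromeric plasmid. Selection ran ~6.5 generations (~26.5 h) in SC-HIS 1M NaCl at 37 °C, following 4 generations in SC-HIS at 30 °C, with three outputs per input and variant counts by 125 bp paired-end Illumina sequencing. Fitness is the natural log of a genotype's generations relative to the wild type's, with generations taken as inverse-variance-weighted, OD-scaled log2 output/input frequency.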
row,Variant,yeast fitness (ln)
1,G6A C46U C66U A69G A70G C71U,-0.581
2,U2C A43C C46U C66A C71U,-0.1
3,G1A U2G G6A C27U A43C C66U A70G C71U,-0.479
4,U2G G6A A43C C66A A69G A70U C71U,-0.329
5,U2G G6U C27U A43C C66U A69G,-0.31
6,U2G C27U C46U C66A C71U,-0.163
7,U2C C27U C66U A70U C71U,-0.324
8,G6A C46U C66A,-0.0719
9,U2C C27U C66A A70G C71U,-0.157
10,G1A G6U A43C C46U C66A A69G A70U C71U,-0.301
11,G1A G6U C27U C46U C66U A69G C71U,-0.595
12,G6U A43C C46U C66A C71U,-0.0527
13,U2C C46U C66U C71U,-0.0488
14,U2C G6U C27U C46U C66A A70U,-0.29
15,G1A U2G A69G A70G,-0.118
16,G1A U2C G6A C66U A69G A70G C71U,-0.0247
17,G1A C46U C66A A69G A70G C71U,-0.178
18,G1A U2C G6A C27U C46U A70U,-0.0702
19,U2G G6U C27U C46U C66A A69G C71U,-0.293
20,G1A G6A C46U C66U A69G A70U C71U,-0.363
21,G1A G6U C27U C66A A69G C71U,-0.388

row,Variant,yeast fitness (ln)
1,U2C C27U A43C C71U,-0.0796
2,G1A U2C C27U C46U C66A A70U,0.02
3,G1A U2C G6U A43C C46U C66A A69G A70G C71U,-0.0061
4,G1A U2G C46U C66A A70U,-0.109
5,U2G C27U A43C C66U A70U C71U,-0.333
6,G1A G6U A43C C66A A70U,-0.411
7,U2G A43C C66A A69G A70U C71U,-0.28
8,U2G G6U A70U,-0.0383
9,U2C G6A C46U C66A A70G,-0.016
10,G1A G6A C46U A70G C71U,-0.208
11,G1A C71U,-0.0163
12,G1A U2G G6U C66U A69G A70U,-0.386
13,U2G C27U C46U A70U,-0.00918
14,U2C G6A C27U A43C C46U C66U A69G A70G C71U,-0.0764
15,C27U A43C C46U A69G A70G C71U,-0.0917
16,C66U A69G,-0.168
17,G6A C27U A43C C46U A69G A70G C71U,-0.306
18,G1A G6U C27U C46U A69G A70G C71U,-0.335
19,G1A U2G C27U A43C C66U A70U C71U,-0.382
20,G6A C27U A43C C66U A69G C71U,-0.368
21,U2G C46U A70U,-0.00122

row,Variant,yeast fitness (ln)
1,U2C C27U C46U C66U A70G C71U,-0.075
2,G1A C27U A43C C66U A70U,-0.201
3,U2G A43C C66U,-0.19
4,U2G C27U A43C C46U A70G,-0.227
5,G1A U2G G6U C71U,-0.196
6,U2G C66U A69G A70G C71U,-0.204
7,U2C C27U A43C C66U A70U,-0.135
8,G6U C66U C71U,-0.639
9,G1A U2C G6A C27U C46U A70G C71U,-0.0986
10,G1A U2G,-0.0263
11,C27U A43C C46U C66U A69G A70G C71U,-0.18
12,U2C G6U C46U A69G C71U,-0.0672
13,G1A U2C G6U A70G,-0.113
14,U2C G6A A43C C66U A69G A70G C71U,-0.072
15,G1A G6U C66A C71U,0.00231
16,U2G G6U C27U A43C C66U A70G C71U,-0.316
17,G1A U2C G6U C27U C46U,-0.0885
18,G1A G6A C46U C66A A70U C71U,-0.15
19,U2C G6A C27U C46U A69G A70U,-0.152
20,U2G G6A A43C A69G A70G,-0.185
21,G1A A43C C46U C66A A69G A70G,-0.169

row,Variant,yeast fitness (ln)
1,G6U C27U C46U C66A A70U C71U,-0.213
2,G6U C27U C66A A70U C71U,-0.29
3,G1A G6A C27U A70G,-0.34
4,G6A C27U A43C A70U,-0.263
5,G1A U2C G6A C27U A43C C66U A69G A70G C71U,-0.255
6,G1A G6A C27U C46U C66U A69G A70G,-0.338
7,C27U C46U C66A A69G C71U,-0.262
8,U2C G6U C66U C71U,-0.139
9,G1A U2C C27U A43C C46U C66A A70U,-0.106
10,U2C G6U C66A A70U,0.0021
11,U2G G6U C27U C46U C66A A70G C71U,-0.168
12,G1A U2G G6U A43C C66U A69G A70G,-0.371
13,G1A C27U A43C C46U C66A A70U,-0.155
14,C46U C66U A69G,-0.104
15,G1A U2C C27U A69G A70U C71U,-0.351
16,G6A C66A A69G A70G,-0.159
17,G1A U2G G6U A43C C66A C71U,-0.265
18,G6U A43C C46U A69G A70U,-0.236
19,U2C G6U C27U C66U A70G C71U,-0.57
20,G1A G6U C27U A43C C66A A70G,-0.33
21,G1A U2C G6A,0.00615
